Experimental findings from ChEMBL document CHEMBL3232832, “Derivatives of dibenzothiophene for positron emission tomography imaging of α7-nicotinic acetylcholine receptors” (J Med Chem, 2013) are described below.

Molecules are shown by their SMILES.

In data set [1] the test system is Mus musculus. Nature of the data set: Toxicity in CD-1 mouse assessed as change in locomotor activity at 0.07 mCi, iv after 90 mins in presence of 7-(1,4-Diazabicyclo[3.2.2]nonan-4-yl)-2-fluorodibenzo[b,d]-thiophene 5,5-Dioxide. The format is organism-based. The conditions noted are these: in vivo, 1.5 h. The essentials: (§1)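 CD-1 mice observed for behavioral and locomotor changes during self-blockade studies. [18F]tracer (0.07 mCi, i.v.) was co-injected with the non-radioactive ligand at 0.3 or 0.2 mg/kg i.v., dissolved in saline at pH 5.5. Brains were harvested at 90 min.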

Data set [2] can be described thus: Drug uptake in CD-1 mouse superior and inferior colliculus at 70 uCi, iv followed by compound washout by gamma-counting analysis. The conditions noted are these: in vivo. Type of data set: ADME, organism-based. In short, it runs like this:
(§2)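 Male CD-1 mice (25–30 g) given [18F]radioligand i.v. into a lateral tail vein (70 µCi, 8000–12000 mCi/µmol, in 0.2 mL saline). Killed by cervical dislocation at various times, three per time point. Brains dissected on ice; regions weighed and gamma-counted with injectate standards. Result as %ID/g.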

For another data set, the system named is Brain. The data set is described as follows: Drug uptake in CD-1 mouse other brain regions at 0.07 mCi, iv after 90 mins in presence of 3-(1,4-Diazabicyclo[3.2.2]nonan-4-yl)dibenzo[b,d]-thiophene 5,5-dioxide. The format is ADME, organism-based. The conditions noted are these: in vivo, 1.5 h. In short, it runs like this:
(§3)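 Male CD-1 mice. [18F]tracer (0.07 mCi, SA 11000 mCi/µmol, i.v.) co-injected with α7 antagonist blocker at 0.001, 0.0045 or 0.014 mg/kg, handled as in the dose-escalation blockade. Brain regions harvested at 90 min and gamma-counted. %ID/g, mean ± SD, n=3; ANOVA versus controls.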

Data set [3] relates to Mus musculus. The data set is described as follows: Toxicity in CD-1 mouse assessed as change in behavioral activity at 0.07 mCi, iv after 90 mins in presence of 7-(1,4-Diazabicyclo[3.2.2]nonan-4-yl)-2-fluorodibenzo[b,d]-thiophene 5,5-Dioxide. Type of data set: organism-based. The conditions noted are these: in vivo, 1.5 h. The essentials:
as §1

Data set [4] can be described thus: Drug uptake in CD-1 mouse superior and inferior colliculus at 0.07 mCi, iv after 90 mins in presence of 3-(1,4-Diazabicyclo[3.2.2]nonan-4-yl)dibenzo[b,d]-thiophene 5,5-dioxide. Type of data set: ADME, organism-based. The conditions noted are these: in vivo, 1.5 h. In short, it runs like this:
as §3

Data set [5] relates to Hippocampus. Nature of the data set: Drug uptake in CD-1 mouse hippocampus at 70 uCi, iv followed by compound washout by gamma-counting analysis. Type of data set: ADME, organism-based. The conditions noted are these: in vivo. The essentials:
(§4)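 Male CD-1 mice (25–30 g), three per time point. [18F] radiotracer (70 µCi, SA 8000–12000 mCi/µmol, in 0.2 mL saline) given by tail vein. Killed at several times up to 90 min. Dissected regions weighed and gamma counted against injectate standards, giving %ID/g.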

The test system of data set [6] is Nucleic Acid. Nature of the data set: Ratio of drug uptake from superior and inferior colliculus to cerebellum in CD-1 mouse after 90 mins. The format is ADME, nucleic-acid assay. The conditions noted are these: 1.5 h. In short, it runs like this: (§5)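 CD-1 mouse baseline biodistribution after i.v. [18F]radioligand (70 µCi, 8000–12000 mCi/µmol, in 0.2 mL saline), three mice per time point to 90 min. Regional gamma-counting gave %ID/g, and each region was expressed as a ratio to cerebellum.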

A further data set concerns Striatum. The data set is described as follows: Drug uptake in CD-1 mouse striatum at 70 uCi, iv followed by compound washout by gamma-counting analysis. Type of data set: ADME, organism-based. The conditions noted are these: in vivo. The essentials: as §2
In data set [7] the test system is Cerebellum. Nature of the data set: Drug uptake in CD-1 mouse colliculus at 0.07 mCi, iv after 90 mins relative to drug uptake in CD-1 mouse cerebellum. The conditions noted are these: in vivo, 1.5 h. The format is ADME, organism-based.
Data set [8] has as its system Cerebellum. The data set is described as follows: Drug uptake in CD-1 mouse cerebellum at 0.07 mCi, iv after 90 mins in presence of 7-(1,4-Diazabicyclo[3.2.2]nonan-4-yl)-2-fluorodibenzo[b,d]-thiophene 5,5-Dioxide. Type of data set: ADME, organism-based. The conditions noted are these: in vivo, 1.5 h. In short, it runs like this: (§6)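 Male CD-1 mice, n=3. [18F] radiotracer (70 µCi, 0.2 mL) given i.v. together with unlabeled blocker in saline pH 5.5. Brain regions dissected at 90 min, gamma counted, expressed as %ID/g.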

Data set [9] has as its system Hippocampus. The data set is described as follows: Drug uptake in CD-1 mouse hippocampus at 0.07 mCi, iv after 90 mins in presence of 3-(1,4-Diazabicyclo[3.2.2]nonan-4-yl)dibenzo[b,d]-thiophene 5,5-dioxide. The format is ADME, organism-based. The conditions noted are these: in vivo, 1.5 h.
The test system of data set [10] is Cerebellum. Nature of the data set: Drug uptake in CD-1 mouse cerebellum at 0.07 mCi, iv after 90 mins in presence of 3-(1,4-Diazabicyclo[3.2.2]nonan-4-yl)-6-fluorodibenzo[b,d]thiophene 5,5-Dioxide. Type of data set: ADME, organism-based. The conditions noted are these: in vivo, 1.5 h. The essentials:
as §6

Data set [11] is described as follows: Drug uptake in CD-1 mouse frontal cortex at 70 uCi, iv followed by compound washout by gamma-counting analysis. The format is ADME, organism-based. The conditions noted are these: in vivo. In short, it runs like this:
as §4

The test system of data set [12] is Nucleic Acid. The data set is described as follows: Ratio of drug uptake from cortex to cerebellum in CD-1 mouse after 90 mins. The format is ADME, tissue-based. The conditions noted are these: 1.5 h.
The subject of another data set is Thalamus. Nature of the data set: Drug uptake in CD-1 mouse thalamus at 70 uCi, iv followed by compound washout by gamma-counting analysis. Type of data set: ADME, organism-based. The conditions noted are these: in vivo. The essentials: as §2
The subject of data set [13] is Cerebellum. The data set is described as follows: Drug uptake in CD-1 mouse cerebellum at 0.07 mCi, iv after 90 mins in presence of 3-(1,4-Diazabicyclo[3.2.2]nonan-4-yl)dibenzo[b,d]-thiophene 5,5-dioxide. Type of data set: ADME, organism-based. The conditions noted are these: in vivo, 1.5 h.
Data set [14] relates to Nucleic Acid. Nature of the data set: Ratio of drug uptake from hippocampus to cerebellum in CD-1 mouse after 90 mins. Type of data set: ADME, nucleic-acid assay. The conditions noted are these: 1.5 h.
Data set [15] relates to Cerebellum. Nature of the data set: Drug uptake in CD-1 mouse cerebellum at 70 uCi, iv followed by compound washout by gamma-counting analysis. Type of data set: ADME, organism-based. The conditions noted are these: in vivo. The essentials: as §4
The test system of data set [16] is Cerebellum. The data set is described as follows: Ratio of clearance in CD-1 mouse cerebellum to clearance in CD-1 mouse other brain tissues at 70 uCi, iv followed by compound washout after 90 mins by gamma-counting analysis. The format is ADME, organism-based. The conditions noted are these: in vivo, 1.5 h. In short, it runs like this:
as §5

Data set [17] can be described thus: Ratio of drug uptake in cortex to cerebellum in mouse. Type of data set: ADME, organism-based. The conditions noted are these: in vivo.
Data set [18] can be described thus: Selectivity ratio of Ki for alpha4beta2 nAChR (unknown origin) to Ki for rat cortical membrane alpha7 nAChR.
Data set [19] has as its target T1, Neuronal acetylcholine receptor subunit alpha-7 (Rattus norvegicus, UniProt Q05941). The data set is described as follows: Displacement of [3H]MLA from rat alpha7 nAChR.
Data set [20] addresses T1, Neuronal acetylcholine receptor subunit alpha-7. The data set is described as follows: Displacement of [125I]alpha-bungarotoxin from rat cortical membrane alpha7-nAChR after 150 mins by gamma-counting analysis.
For data set [21], the system named is Nucleic Acid. The data set is described as follows: Ratio of drug uptake in cortex to cerebellum in pig. The format is ADME, tissue-based, Sus scrofa. The conditions noted are these: in vivo.
Data set [22] has as its target Neuronal acetylcholine receptor subunit alpha-7 (Homo sapiens, UniProt P36544). Nature of the data set: Binding affinity to alpha7 nAChR (unknown origin).
Data set [23] can be described thus: Selectivity ratio of Ki for human 5HT3 receptor to Ki for rat cortical membrane alpha7 nAChR.
The target in data set [24] is T1, Neuronal acetylcholine receptor subunit alpha-7. Nature of the data set: Displacement of [125I]-alpha-BTX from rat alpha7-nAChR after 2 hrs by scintillation counting analysis.
Data set [25] has as its system Nucleic Acid. Nature of the data set: Ratio of drug uptake in cortex to cerebellum in Danish Landrace pig. Type of data set: ADME, tissue-based, Sus scrofa. The conditions noted are these: in vivo.
The target in data set [26] is T1, Neuronal acetylcholine receptor subunit alpha-7. Nature of the data set: Displacement of [125I]alpha-bungarotoxin from Sprague-Dawley rat brain alpha7-nAChR after 3 hrs.
Data set [27] relates to Nucleic Acid. The data set is described as follows: Ratio of drug uptake in cortex to cerebellum in CD-1 mouse at 0.67 MBq after 5 to 120 mins. The format is ADME. The conditions noted are these: in vivo.
The test system of data set [28] is Nucleic Acid. The data set is described as follows: Ratio of drug uptake in cortex to cerebellum in CD-1 mouse by gamma-counting analysis. Type of data set: ADME, tissue-based. The conditions noted are these: in vivo.
For data set [29], the target named is T1, Neuronal acetylcholine receptor subunit alpha-7. The data set is described as follows: Binding affinity to rat brain alpha7 nAChR.

T1 sequence (Q05941 whole entry): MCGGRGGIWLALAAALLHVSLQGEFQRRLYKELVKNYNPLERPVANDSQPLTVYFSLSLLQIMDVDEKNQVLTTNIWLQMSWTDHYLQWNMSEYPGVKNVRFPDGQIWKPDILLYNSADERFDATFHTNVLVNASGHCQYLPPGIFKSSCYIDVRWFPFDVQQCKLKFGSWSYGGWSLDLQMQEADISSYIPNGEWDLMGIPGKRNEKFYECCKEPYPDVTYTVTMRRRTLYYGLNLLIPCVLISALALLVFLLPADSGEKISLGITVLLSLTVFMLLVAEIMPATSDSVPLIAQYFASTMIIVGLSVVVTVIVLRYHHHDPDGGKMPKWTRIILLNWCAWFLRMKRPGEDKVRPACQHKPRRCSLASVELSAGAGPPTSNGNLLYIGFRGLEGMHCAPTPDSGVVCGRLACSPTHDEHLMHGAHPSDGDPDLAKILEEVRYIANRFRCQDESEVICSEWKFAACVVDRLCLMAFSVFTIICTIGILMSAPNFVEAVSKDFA
Chain of Neuronal acetylcholine receptor subunit alpha-7 (Homo sapiens, UniProt P36544) (P36544 whole entry): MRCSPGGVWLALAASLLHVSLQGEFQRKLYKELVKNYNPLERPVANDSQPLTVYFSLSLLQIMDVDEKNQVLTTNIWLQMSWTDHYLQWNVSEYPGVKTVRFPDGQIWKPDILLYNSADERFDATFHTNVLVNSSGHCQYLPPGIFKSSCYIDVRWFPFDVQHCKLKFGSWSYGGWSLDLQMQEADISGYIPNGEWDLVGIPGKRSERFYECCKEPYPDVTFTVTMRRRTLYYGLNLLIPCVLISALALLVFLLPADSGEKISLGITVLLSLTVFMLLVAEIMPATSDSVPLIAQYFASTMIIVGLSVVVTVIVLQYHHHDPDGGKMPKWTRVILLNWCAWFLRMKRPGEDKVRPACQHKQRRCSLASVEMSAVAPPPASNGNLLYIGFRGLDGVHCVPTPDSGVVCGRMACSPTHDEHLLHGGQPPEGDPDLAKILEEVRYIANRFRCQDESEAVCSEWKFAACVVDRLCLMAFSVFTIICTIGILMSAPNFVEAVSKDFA

In the case of `O=S1(=O)c2ccc([18F])cc2-c2ccc(N3CCN4CCC3CC4)cc21`, the Activity result with Mus musculus [1] and in the data set on Mus musculus [3] was “Non-toxic” in each case. The Drug uptake entry in [2] is listed as “Active”; in the data set with Brain, “Not Active”; in data set [4] it was “Not Active”; with Hippocampus [5] it was “Active”; with Striatum, “Active”; in the data set on Cerebellum [7], 80%. Also, the Drug uptake entry in the data set with Cerebellum [8] is listed as “Active”; in the data set on Hippocampus [9], “Not Active”; with Cerebellum [10], “Active”; in data set [11], “Active”; in the data set with Thalamus it was “Active”; in the data set with Cerebellum [13], “Not Active”. The Drug uptake result with Cerebellum [15] is listed as “Active”. The Ratio is recorded as 2 with Nucleic Acid [6], 2 in the data set on Nucleic Acid [12], 3.1 in the data set with Nucleic Acid [14] and 4.5 with Cerebellum [16].

With `O=[11C](Nc1ccc(Br)cc1)OC1CN2CCC1CC2` (stereo unspecified), the Ratio in [17] is listed as 0.3.

On to `O=S1(=O)c2ccc(I)cc2-c2ccc(N3CCN4CCC3CC4)cc21`, for which the Ratio Ki in data set [18] amounted to 63.

As for `[18F]c1ccccc1-c1cnc2c(c1)CC1(CN3CCC1CC3)O2` (stereo unspecified), the Ratio in data set [17] is on record as 0.8. For the same compound, the Ki amounted to 0.2 nM in data set [19] and 3.3 nM in data set [20].

With `[18F]c1ccc(-c2nnc(N3CCN4CCC3CC4)o2)cc1`, the Ratio in data set [17] is 0.4; in the data set on Nucleic Acid [21], 0.8. The inhibition constant Ki in data set [20] stood at 38 nM; in data set [22], 11.6 nM.

The compound `CN1C[C@H]2CN(c3ccc4c(c3)C(=O)c3cc(N5C[C@@H]6CN([11CH3])[C@@H]6C5)ccc3-4)C[C@H]21` displayed a Ki in data set [22] of 0.092 nM.

Take `O=S1(=O)c2ccc(F)cc2-c2ccc(N3CCN4CCC3CC4)cc21`: the Ratio Ki in data set [18] worked out at 663; in [23], 378.

`O=S1(=O)c2ccccc2-c2ccc(N3CCN4CCC3CC4)c(F)c21`: the Ratio Ki in [18] is 66.

As for `O=S1(=O)c2ccccc2-c2c(N3CCN4CCC3CC4)ccc(F)c21`, the Ratio Ki in [18] was found to be 210.

In the case of `[11CH3]n1cccc1-c1nnc(N2CCN3CCC2CC3)o1`, the Ki in data set [24] came out at 2.2 nM; in [20] it was 20.4 nM. The Ratio in the data set with Nucleic Acid [25] stood at 1.

`[11CH3]c1ccc(OC(=O)N2CCN3CCC2CC3)cc1`: the Ratio in data set [17] was determined as 0.6. The compound further came in with a Ki in data set [26] of 46 nM.

Regarding `[11CH3]N1CC2CN(c3ccc4oc5ccccc5c(=O)c4c3)CC2C1` (stereo unspecified), affinity in data set [19] was put at a Ki of 11 nM.

Consider `[125I]c1occc1-c1cnc2c(c1)CC1(CN3CCC1CC3)O2` (stereo unspecified), for which, in the data set with Nucleic Acid [27], the Ratio is 0.6.

For the compound `[11CH3]N1CC2CN(c3ccc(-c4ccc5[nH]ccc5c4)nn3)CC2C1` (stereo unspecified), in data set [22], the Ki worked out at 0.24 nM. In addition, the Ratio in the data set with Nucleic Acid [28] is 0.5.

Take `[11CH3]N1CC2CN(c3ccc(-c4ccccc4)nn3)CC2C1` (stereo unspecified): the Ratio in data set [17] is recorded as 0.2. Besides, in data set [29], the Ki is 10.8 nM.

Take `O=S1(=O)c2cc(N3CCN4CCC3CC4)ccc2-c2cccc(F)c21`: the figures for the Ratio Ki in data set [18] and in data set [23] were 1370 and 561, respectively.
